Source: PubChem (several laboratories)
hERG protect – hERG rescue from dofetilide block, primary screen, cell-based, CHO-hERG, FluxOR thallium flux, dofetilide IC70; AID 1511, 2009; Voltage-gated inwardly rectifying potassium channel KCNH2 (Homo sapiens), Q12809; activation (rescue from dofetilide block), less the hit threshold, % at 10 µM; 0.51% of 310,000 active; dofetilide IC70 present;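 active = activation above the mean of controls blocked by dofetilide plus 5 SD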;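 also: thallium influx through hERG after potassium depolarization seen as dye fluorescence rise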
AI-2 QS mod – Vibrio harveyi AI-2 quorum sensing modulators, primary screen, JMH597 strain, luminescence/OD600 ratio; Vibrio harveyi JMH597 AI-2 luminescence/OD600 ratio, 9 h; stronger effect = lower value; strain lacks LuxN and CqsS sensors; 0 = neutral-control median; activity change, % at 7.5 µM; 0.4% of 300,000 active; in the data active = activity change below about -75%, passing the limit was not always enough; inconclusive = no clear call, values can overlap the other calls;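 also: luminescence divided by OD600 gain over 9 h not by final OD600 alone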
KCNQ1 block – inhibitors of human KCNQ1 channel, primary screen, cell-based, thallium flux, high-throughput. 1.3% of 310,000 active. CHO-K1 KCNQ1, FluxOR thallium flux fluorescence; stronger effect = higher value. Potassium voltage-gated channel subfamily KQT member 1 (Homo sapiens), P51787. AID 2642, 2010. B-score at 10 µM;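 active = compounds whose thallium flux B-score, printed positive for inhibition, exceeds three library SD while starting fluorescence stays within three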;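 also: channel opened by potassium depolarization with thallium stimulus after 20 min compound exposure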
Target sequence (P51787 whole entry, looked up): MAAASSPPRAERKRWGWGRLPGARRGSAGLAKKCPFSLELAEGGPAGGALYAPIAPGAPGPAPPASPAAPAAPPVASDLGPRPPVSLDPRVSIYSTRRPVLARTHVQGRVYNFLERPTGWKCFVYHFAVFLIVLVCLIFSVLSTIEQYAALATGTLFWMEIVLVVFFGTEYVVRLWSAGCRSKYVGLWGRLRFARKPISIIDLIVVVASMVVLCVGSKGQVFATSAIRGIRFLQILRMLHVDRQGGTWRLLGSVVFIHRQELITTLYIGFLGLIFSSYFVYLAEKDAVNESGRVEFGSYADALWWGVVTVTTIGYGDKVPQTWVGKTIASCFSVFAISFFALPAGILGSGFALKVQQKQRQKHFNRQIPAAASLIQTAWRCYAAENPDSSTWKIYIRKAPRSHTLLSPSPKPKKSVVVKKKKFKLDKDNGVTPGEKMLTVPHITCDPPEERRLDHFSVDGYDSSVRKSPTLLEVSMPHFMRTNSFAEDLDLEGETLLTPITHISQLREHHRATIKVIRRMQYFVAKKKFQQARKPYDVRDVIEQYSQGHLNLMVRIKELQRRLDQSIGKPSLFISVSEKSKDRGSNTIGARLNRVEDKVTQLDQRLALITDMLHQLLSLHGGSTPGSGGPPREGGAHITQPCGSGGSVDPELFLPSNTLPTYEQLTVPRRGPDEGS
KCNQ1 pot – potentiators or activators of KCNQ1 channel, primary screen, cell-based, thallium flux, high-throughput. Potassium voltage-gated channel subfamily KQT member 1 (Homo sapiens), P51787. CHO-K1 KCNQ1, thallium flux FluxOR fluorescence; stronger effect = higher value. B-score at 10 µM. 0.35% of 310,000 active. AID 2648, 2010;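 active = fluorescence ratio B-score, a plate-corrected score, at least three library SD, with initial intensity B-score within 5 SD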
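Schedule – 37 °C overnight plating, 90-min dark dye load, 20-min compound pretreatment · System – stable KCNQ1 CHO-K1 line · Probe or stimulus – thallium- and potassium-containing depolarizing buffer · Measured by – kinetic FluxOR fluorescence, 10 s baseline plus 110 s post-stimulus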
Cl transport mod – KCC2 cotransporter modulators, thallium flux, primary screen, cell-based, HEK293 KCC2, FluoZin-2 fluorescence, MLSMR; KCC2 cells, thallium flux FluoZin-2 fluorescence; AID 1456, 2008; 2.2% of 190,000 active; B-score of Tl+ flux slope (higher = more flux/activation; lower = inhibition) at 10 µM;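 active = thallium flux slope and its plate-corrected score both differing from the plate sample mean at a set confidence after two filtering rounds, in either direction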;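 also: slope of fluorescence scaled to starting intensity during 10 to 20 s after thallium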
Mot1-301 SUMO – yeast Mot1-301 growth rescue at high temperature, primary screen, SUMOylation pathway inhibitor project, S. cerevisiae, ATP luminescence, 38.5C; S. cerevisiae Mot1-301 growth rescue; percent above DMSO median, 100 means doubled; growth rescue, % at 18.8 µM; 1% of 320,000 active; AID 2716, 2010;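 active = every valid replicate shows activation above 250% relative to neutral control wells; inactive = the rest, any valid replicate at or below 250%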;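 also: OY570 slx delta 5 strain wells were the positive control but not used for scaling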
KCC2 secondary – KCC2 modulators in sodium-free buffer, confirmation, cell-based, HEK293 KCC2, thallium flux, secondary assay. shares compounds with Cl transport mod. FluoZin2 fluorescence; stronger effect = higher value. normalised thallium flux (F/F0 slope) at 10 µM. 15% of 3,700 active. AID 1713, 2009;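 active = thallium flux slope above the same plate's solvent-only control mean plus 3 SD; inconclusive = the two replicate wells disagree; inactive = no significant difference from solvent-only control wells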
KCC2 bumet counter – thallium flux persisting under bumetanide in KCC2 cells, confirmation, counter-screen for KCC2 modulator project, cell-based, HEK293 KCC2, FluoZin2, secondary assay 3; 49% of 3,700 active; HEK293-KCC2 + bumetanide/ouabain; stronger effect = higher value; normalized thallium flux at 10 µM; shares compounds with Cl transport mod;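 active = thallium entry rate above the same plate's blocked-transporter control wells by more than 3 SD; inconclusive = the two repeat wells disagree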;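 also: raw slope of fluorescence over initial fluorescence between 10 and 20 s after thallium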
KCC2 sec2 – KCC2 modulators without ouabain present, confirmation, cell-based, HEK293 KCC2, thallium flux, FluoZin2, secondary assay 2; thallium flux FluoZin2 fluorescence; actives lie on both sides; F/F0 rise rate, 10–20 s post-thallium; 23% of 3,700 active; normalized thallium flux at 10 µM; shares compounds with Cl transport mod; AID 1715, 2009;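 active = thallium flux slope more than 3 SD above or below the plate's solvent-only control mean, mostly below; inconclusive = the two repeat wells disagreed; inactive = no significant shift from solvent-only controls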;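 also: raw slope with 0.1% DMSO as baseline and bumetanide as block control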
HEK293 Tl flux – thallium flux modulation in parental HEK cells, confirmation, counter-screen for KCC2 modulator project, cell-based, counterscreen 1; shares compounds with Cl transport mod; HEK293 parental cells, thallium flux FluoZin2, ouabain; baseline-ratio fluorescence slope, 10–20 s after thallium; thallium flux rate (normalised fluorescence) at 10 µM; 46% of 3,700 active;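 active = thallium flux rate significantly above the same plate's solvent-only control wells, beyond their mean plus 3 SD; inconclusive = the two replicate wells gave conflicting results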
KCC2 ouabain – KCC2 inhibitors and activators, ouabain retest, confirmation, HEK-KCC2 cells. shares compounds with Cl transport mod. HEK293-KCC2, thallium flux FluoZin2 fluorescence; bidirectional: low = inhibitor, high = activator. raw Tl+ flux slope (below DMSO = inhibition, above = activation) at 10 µM. 48% of 3,700 active. AID 1717, 2009;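 active = thallium flux slope beyond 3 SD from same-plate DMSO control mean in most replicates, usually higher, sometimes lower; inconclusive = repeat tests gave conflicting results; inactive = no significant difference from controls in most replicates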;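 also: slope of initial-normalized fluorescence between seconds 10 and 20 after thallium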
HEK293 Tl flux2 – native HEK Tl+ uptake effects, second counter-screen – HEK cells, counterscreen 2, counter-screen for KCC2 modulator project, confirmation. shares compounds with Cl transport mod. HEK293 parental, thallium flux FluoZin-2 fluorescence slope. thallium flux slope at 10 µM. 33% of 3,700 active;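 active = thallium flux slope above the same plate's solvent-control mean plus 3 SD in both duplicate wells; inconclusive = duplicate wells that disagreed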;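 also: run without ouabain in cells lacking the KCC2 cotransporter; slope of fluorescence scaled to its starting value between 10 and 20 s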
* marks the source's active call; other numbers are inactive results; i = inactive; u = inconclusive; x = no result given. Compounds with a hit are over-represented: about 4.2% of the library has one in this group of screens.

SMILES	hERG protect	AI-2 QS mod	KCNQ1 block	KCNQ1 pot	Cl transport mod	Mot1-301 SUMO	KCC2 secondary	KCC2 bumet counter	KCC2 sec2	HEK293 Tl flux	KCC2 ouabain	HEK293 Tl flux2
CSc1nc(-c2ccc(Cl)cc2Cl)[nH]c(=O)c1C#N	-11.2	14.1	i	i	-3.73	-3.3	x	x	x	x	x	x
CCCNC(=O)C(=O)NCCC1=CCCCC1	-3.0	11.5	i	i	-0.106	15.2	x	x	x	x	x	x
O=C1NCC(O)=C1C=NCCO	-3.3	23.0	i	i	x	-3.4	0.00622	0.00506	0.0311	0.00781	0.0181	0.0118
CCCCNC(=O)COC(=O)c1ccc(Cl)c(S(N)(=O)=O)c1	x	x	x	x	1.09	-9.7	x	x	x	x	x	x
Cc1cccc(-n2c(SCc3ccc([N+](=O)[O-])cc3)nnc2-c2c[nH]c3ccccc23)c1	-18.5	19.2	i	i	0.0339	333.8	x	x	x	x	x	x
O=C(N=Nc1ccc(NOC(=O)c2ccccc2Br)cc1)c1ccccc1O	-29.8	16.8	i	i	4.19*	-6.2	0.0097	0.0209*	0.0292	0.0131*	u	0.0097
CC(=O)Nc1ccc(Nc2cc(C)nc3c(-c4ccccc4)cnn23)cc1	x	x	x	x	-3.92*	2.7	0.00781	0.00917*	0.032	0.00735	0.0203	0.0106
O=C(O)CCc1ccc(-c2ccc(F)cc2)n1CC(=O)O	-1.7	10.3	i	i	-0.702	125.0	x	x	x	x	x	x
Cc1ccc(O)c(N=Cc2cc(Cc3ccccc3)cc([N+](=O)[O-])c2O)c1	-16.2	31.7	i	i	-3.83*	x	0.00672	u	0.0321	0.00349	0.0143*	u
COc1ccc(C(=O)Nc2cccc(/C=C(\CCC(=O)O)c3nc4ccccc4s3)c2)cc1	-10.1	23.5	i	i	-3.8*	-9.5	0.005	u	0.0241*	0.00682	0.0131*	u
Cc1nn(-c2cc(C(F)(F)F)ccc2Cl)c2nc(C(Cl)(Cl)Cl)[nH]c(=O)c12	-4.2	26.6	i	i	50.3*	181.9	0.00577	0.061*	0.0483*	0.0356*	0.0483*	0.0343*
O=C(N/N=C/c1ccc(-c2cccc(C(F)(F)F)c2)o1)c1ccccc1O	-5.3	-1.1	i	i	4.77*	-0.7	0.00689	0.0287*	0.0326	0.0156*	u	0.0191*
S=C(NCCc1ccccc1)Nc1ccc(Br)cc1	-7.1	-64.5	i	i	-1.25	4.1	x	x	x	x	x	x
Cc1ccccc1C(=O)NC(=S)Nc1ccccc1N1CCCC1	-7.0	25.3	i	i	11.3*	-0.3	0.00676	0.0248*	0.0314	0.0263*	0.0296*	0.0152*
O=C(NNC(=S)NC(=O)C12CC3CC(CC(C3)C1)C2)c1ccncc1	-2.4	53.2	i	i	x	-11.4	0.0166*	0.0378*	0.0359	0.0196*	0.0292	0.0135*
CC(=O)NNC(=S)NC(=O)c1ccc(C)cc1	-4.5	-27.8	i	i	2.07	9.0	x	x	x	x	x	x
O=C(C1CCCN(S(=O)(=O)c2cccs2)C1)N1CCc2ccccc2C1 (configuration not stated)	-9.7	25.9	i	i	-3.04*	332.9	0.00789	0.00614	0.0333	0.00424	0.0156*	0.0112
Cc1ccc(N=Nc2ccc(O)c3ncccc23)cc1C	-1.0	26.5	i	11*	8.21*	-18.1	0.00781	0.00773*	0.0324	0.0138*	0.0227	u
S=c1[nH]nc(-c2ccc3ccccc3n2)n1Cc1ccccc1	-3.5	16.7	i	i	9.21*	-9.2	0.0146*	0.0269*	0.0358	0.0287*	0.0312*	0.0161*
CCC(C)(C)c1ccc(Oc2cccc(C(=O)O)c2)cc1	-5.0	54.3	i	i	1.99	3.8	x	x	x	x	x	x
CC1Cc2ccccc2N1C(=O)CSc1ccccc1 (configuration not stated)	-14.2	29.7	i	i	-2.38	-5.1	x	x	x	x	x	x
O=C(NNC(=O)c1oc2ccccc2c1-n1cccc1)c1ccco1	-1.8	11.5	i	i	x	108.5	0.00741	0.0238*	0.0398*	0.0188*	0.0299*	0.0188*
Cc1noc(C)c1COc1ccc(C(=O)N2CCN(S(=O)(=O)c3cccc(F)c3)CC2)cc1	x	x	x	x	x	4.0	x	x	x	x	x	x
CC1Cc2ccccc2N1C(=O)CSc1nnnn1Cc1ccccc1 (configuration not stated)	-7.9	26.6	i	i	-3.61*	3.9	0.0072	0.00464	0.0226*	0.00732	0.015*	0.00953
CC(C)[C@H](NC(N)=O)C(=O)Nc1cccc(S(=O)(=O)N2CCOCC2)c1	-5.1	9.0	i	i	0.741	x	x	x	x	x	x	x
